ChEMBL document CHEMBL1811909, “Synthesis and antiproliferative activity of novel 2-aryl-4-benzoyl-imidazole derivatives targeting tubulin polymerization” (Bioorg Med Chem, 2011)
Calls of active or inactive are those of the source. The calls are words filed in the database; no cut-off is given here.

Experiments:
PC-3 [1] = test: Antiproliferative activity against human PC3 cells after 96 hrs by sulforhodamine B assay; format: functional, cell-based; conditions: PC-3, 96 h
Bos taurus [2] = species: Bos taurus; test: Inhibition of bovine brain tubulin polymerization after 15 mins by spectrophotometric analysis
Procedure, shortened: (§1)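 Bovine brain tubulin (>97% pure, 0.4 mg per assay) mixed with compound at 5, 10 or 20 µM, with 5% DMSO as vehicle control. Buffer: 80 mM PIPES, 2.0 mM MgCl2, 0.5 mM EGTA, 1 mM GTP, pH 6.9. Polymerization followed at 37 °C as absorbance at 340 nm, read every minute for 15 min.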

MDA-MB-435 [3] = test: Resistance index, ratio of IC50 for human MDA-MB-435 cells expressing LCC6MDR1 to IC50 for human MDA-MB-435 cells; format: functional
Liver [4] = test: Half life in mouse liver microsomes at […] by LC-MS analysis; format: ADME, Microsome
Procedure, shortened: (§2)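 Aliquots were drawn at 5, 10, 20, 30, 60 and 90 min and quenched in acetonitrile containing internal standard. After centrifugation, supernatants were measured by LC-MS/MS to follow parent loss and derive half-life.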

MDA-MB-435 [5] = test: Antiproliferative activity against human MDA-MB-435 cells expressing LCC6MDR1 by sulforhodamine B assay; format: functional, cell-based
PC-3 [6] = test: Antiproliferative activity against human paclitaxel-resistant PC3 cells by sulforhodamine B assay; format: functional, cell-based
Procedure, shortened: (§3)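 Prostate cancer cells grown in RPMI 1640 with 10% FBS at 37 °C, 5% CO2. Cells (1000–5000/well, by growth rate) were exposed to a range of concentrations for 96 h, in three to five replicates. Growth was read by SRB: TCA fixation, 0.4% SRB stain, absorbance at 540 nm.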

PC-3 [7] = test: Antiproliferative activity against human PC3 cells by sulforhodamine B assay; format: functional, cell-based; procedure, shortened: as §3
Liver microsomes [8] = test: Metabolic stability of the compound in human liver microsomes at 0.5 uM up to 90 mins by LC-MS analysis; format: ADME, Microsome
PPC-1 = test: Antiproliferative activity against human PPC1 cells after 96 hrs by sulforhodamine B assay; format: functional, cell-based; conditions: PPC-1, 96 h
DU-145 [9] = test: Antiproliferative activity against human DU145 cells after 96 hrs by sulforhodamine B assay; format: functional, cell-based; conditions: DU-145, 96 h
MDA-MB-435 [10] = test: Antiproliferative activity against human MDA-MB-435 cells by sulforhodamine B assay; format: functional, cell-based
LNCaP = test: Antiproliferative activity against human LNCAP cells after 96 hrs by sulforhodamine B assay; format: functional, cell-based
PC-3 [11] = test: Resistance index, ratio of IC50 for human paclitaxel-resistant PC3 cells to IC50 for human PC3 cells; format: functional
Procedure, shortened: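 Ratio of SRB-assay IC50 values, paclitaxel-resistant PC-3-TxR over parental PC-3. Both lines grown in RPMI 1640 with 10% FBS and treated for 96 h, in three to five replicates. IC50 taken from absorbance at 540 nm by nonlinear regression.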

DU-145 [12] = test: Resistance index, ratio of IC50 for human paclitaxel-resistant DU145 cells to IC50 for human DU145 cells; format: functional
Procedure, shortened: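 Ratio of SRB-assay IC50 values, paclitaxel-resistant DU145-TxR over parental DU145. Both lines grown in RPMI 1640 with 10% FBS and exposed to the compound for 96 h, in three to five replicates. Absorbance read at 540 nm after TCA fixation and SRB staining.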

Liver microsomes [13] = test: Half life in rat liver microsomes at […] by LC-MS analysis; format: ADME, Microsome; procedure, shortened: as §2
[14] = Antiproliferative activity against human WM164 cells after 48 hrs by sulforhodamine B assay; format: functional, cell-based; conditions: WM164, 48 h
Liver microsomes [15] = test: Metabolic stability of the compound in human liver microsomes at […] up to 90 mins by LC-MS analysis; format: ADME, Microsome; procedure, shortened: as §2
Liver [16] = test: Metabolic stability of the compound in dog liver microsomes at […] up to 90 mins by LC-MS analysis; format: ADME, Canis lupus familiaris, Microsome; procedure, shortened: as §2
DU-145 [17] = test: Antiproliferative activity against human paclitaxel-resistant DU145 cells by sulforhodamine B assay; format: functional, cell-based
Procedure, shortened: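 Prostate cancer cells grown in RPMI 1640 with 10% FBS at 37 °C, 5% CO2. Seeded at 1000–5000 cells/well depending on growth rate and exposed to a concentration series for 96 h, in three to five replicates. Cells fixed with 10% TCA and stained with 0.4% SRB, absorbance read at 540 nm.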

A-375 = test: Antiproliferative activity against human A375 cells after 48 hrs by sulforhodamine B assay; format: functional, cell-based; conditions: A-375, 48 h
Liver [18] = test: Metabolic stability of the compound in dog liver microsomes at 0.5 uM up to 90 mins by LC-MS analysis; format: ADME, Canis lupus familiaris, Microsome
Procedure, shortened: (§4)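 Compound at 0.5 µM incubated with 1 mg/mL liver microsomal protein at 37 °C with shaking. […] Samples taken at 5, 10, 20, 30, 60 and 90 min and quenched with acetonitrile containing internal standard. After centrifugation, the supernatant was analysed by LC-MS/MS.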

Liver [19] = test: Half life in mouse liver microsomes at 0.5 uM by LC-MS analysis; format: ADME, Microsome; procedure, shortened: as §4
Liver microsomes [20] = test: Half life in rat liver microsomes at 0.5 uM by LC-MS analysis; format: ADME, Microsome; procedure, shortened: as §4
Bos taurus [21] = species: Bos taurus; test: Inhibition of bovine brain tubulin polymerization at 10 to 20 uM after 15 mins by spectrophotometric analysis; procedure, shortened: as §1
DU-145 [22] = test: Antiproliferative activity against human DU145 cells by sulforhodamine B assay; format: functional, cell-based

IC50 (PC-3 [1]) | inhibition (Bos taurus [2]) | IC50 (DU-145 [9]) | IC50 (LNCaP) | IC50 (A-375) | SMILES | IC50 (PPC-1) | IC50 [14] | further results
> 10 µM | Dose-dependent effect | > 10 µM | > 10 µM | > 10 µM | COc1cc(C(O)(c2nc3ccccc3s2)c2nc3ccccc3s2)cc(OC)c1OC | > 10 µM | > 10 µM | –
– | Dose-dependent effect | – | – | – | COc1cc(C(=O)c2c[nH]c(-c3ccc(C)cc3)n2)cc(OC)c1OC | – | – | Stability (Liver microsomes [8]): Stable; Stability (Liver [18]): Stable; t1/2 (Liver [19]): 12 min; t1/2 (Liver microsomes [20]): 20 min; Stability (Liver microsomes [15]): Stable
0.04 µM | Dose-dependent effect | 0.05 µM | 0.03 µM | 0.03 µM | COc1cc(C(=O)c2c[nH]c(-c3ccc(Br)cc3)n2)cc(OC)c1OC | 0.03 µM | 0.04 µM | Ratio IC50 (MDA-MB-435 [3]): 0.9; inhibition (Bos taurus [21]): Active; IC50 (MDA-MB-435 [5]): 0.079 µM; IC50 (PC-3 [6]): 0.016 µM; IC50 (PC-3 [7]): 0.018 µM; IC50 (MDA-MB-435 [10]): 0.086 µM; Ratio IC50 (PC-3 [11]): 0.9; Ratio IC50 (DU-145 [12]): 1.1; IC50 (DU-145 [22]): 0.049 µM; IC50 (DU-145 [17]): 0.054 µM
> 10 µM | Dose-dependent effect | > 10 µM | > 10 µM | > 10 µM | COc1cc(C(=O)c2nc3ccccc3s2)cc(OC)c1OC | > 10 µM | > 10 µM | –
> 10 µM | Dose-dependent effect | > 10 µM | > 10 µM | > 10 µM | COc1cc(C(=O)c2nc3ccccc3o2)cc(OC)c1OC | > 10 µM | > 10 µM | –
> 10 µM | Dose-dependent effect | > 10 µM | > 10 µM | > 10 µM | COc1cc(C(=O)c2cc3ccc(C)cc3[nH]2)cc(OC)c1OC | > 10 µM | > 10 µM | –
– | – | – | – | – | CC(=O)O[C@H]1C(=O)[C@@]2(C)[C@H]([C@H](OC(=O)c3ccccc3)[C@]3(O)C[C@H](OC(=O)[C@H](O)[C@@H](NC(=O)c4ccccc4)c4ccccc4)C(C)=C1C3(C)C)[C@]1(OC(C)=O)CO[C@@H]1C[C@@H]2O [PACLITAXEL] | – | – | IC50 (PC-3 [6]): 0.188 µM; IC50 (PC-3 [7]): 0.00043 µM; IC50 (DU-145 [17]): > 3 µM
9.16 µM | Dose-dependent effect | 3.42 µM | 8.63 µM | 2.21 µM | COc1cc(C(=O)c2cc3cc(F)ccc3[nH]2)cc(OC)c1OC | 1 µM | 2.26 µM | –

SMILES | IC50 (PC-3 [1]) | inhibition (Bos taurus [2]) | IC50 (DU-145 [9]) | IC50 (LNCaP) | IC50 (A-375) | IC50 (PPC-1) | IC50 [14] | further results
COc1cc(C(=O)c2cn(C)c(-c3ccc(C)cc3)n2)cc(OC)c1OC | 0.04 µM | Dose-dependent effect | 0.03 µM | 0.03 µM | 0.03 µM | 0.03 µM | 0.04 µM | Ratio IC50 (MDA-MB-435 [3]): 0.8; t1/2 (Liver [4]): 5 min; IC50 (MDA-MB-435 [5]): 0.067 µM; IC50 (PC-3 [6]): 0.019 µM; IC50 (PC-3 [7]): 0.021 µM; Stability (Liver microsomes [8]): Stable; IC50 (MDA-MB-435 [10]): 0.083 µM; Ratio IC50 (PC-3 [11]): 0.9; Ratio IC50 (DU-145 [12]): 1; t1/2 (Liver microsomes [13]): 10 min; Stability (Liver microsomes [15]): Stable; Stability (Liver [16]): Stable; IC50 (DU-145 [17]): 0.052 µM
COc1ccc2[nH]c(C(=O)c3cc(OC)c(OC)c(OC)c3)cc2c1 | 0.04 µM | Dose-dependent effect | 0.08 µM | 0.05 µM | 0.03 µM | 0.05 µM | 0.04 µM | –
COc1cc(C(=O)c2cc3ccc(Cl)cc3n2Cc2ccccc2)cc(OC)c1OC | > 10 µM | Dose-dependent effect | > 10 µM | > 10 µM | > 10 µM | > 10 µM | > 10 µM | –
